Experimental data of several laboratories.
Target: Tyrosine-protein kinase Srms (SRMS, Homo sapiens, UniProt Q9H3Y6)

| Structure (SMILES) | assay | setting | quantity | value |
| --- | --- | --- | --- | --- |
| Cn1cc(-c2cc(F)cc(N3CCn4c(cc5c4CCCC5)C3=O)c2CO)cc(Nc2ccc(N3CCN(C4COC4)CC3)cn2)c1=O | enzyme activity, inhibitor | 0.1 µM | inhibition | 17% |
| N#CC1(c2ccccn2)CCN(Cc2cc(C(=O)O)c(=O)n3ccccc23)CC1 | cell-free assay, competition with immobilised ligand | 1 µM | remaining binding | 93% |
| COc1ncccc1-c1cnn2ccc(N3CCN(C(=O)OC(C)C)CC3)nc12 | binding, competition with immobilised ligand | 1 µM | remaining binding | 78% |
| Cc1nn(C)cc1-c1nc2c(N3CCN(Cc4ccc(Cl)cc4)CC3)c(Cl)cnc2[nH]1 | binding, competition with immobilised ligand | 1 µM | remaining binding | 100% |
| Cn1cc(-c2cccc(N3CCc4c(sc5c4CC(C)(C)C5)C3=O)c2CO)cc(Nc2ccncn2)c1=O | enzyme activity, inhibitor | 1 µM | inhibition | -3% |
| O=c1[nH]c2ccccc2n1C1CCN(Cc2ccc(-c3[nH]c4cc5ncnc5cc4nc3-c3ccccc3)cc2)CC1 | cell-free assay | 0.5 µM | remaining signal | 93.1% |
| Cn1cncc1[C@@](O)(COc1ccc(C#N)cc1-c1ccc(OC(F)(F)F)cc1)c1ccc(C#N)cc1 | cell-free assay, competition with immobilised ligand | 1 µM | remaining binding | 100% |
| Nc1ncc(-c2nc(N3CCOCC3)nc(N3CCOCC3)n2)c(C(F)F)n1 | cell-free assay, competition with immobilised ligand | 10 µM | remaining binding | 88% |
